According to ChEMBL document CHEMBL3351896, “Small Molecule that Reverses Dexamethasone Resistance in T-cell Acute Lymphoblastic Leukemia (T-ALL)” (ACS Med Chem Lett, 2014):
The source made the active and inactive calls. No cut-off for these calls is given here.

Key:
[1] = Growth inhibition of human CUTLL1 cells in absence of 1 uM dexamethasone after 48 hrs by alamar blue assay; format: functional, cell-based; details: CUTLL1, 48 h
How it was run: (§1)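 CUTLL1 cells given compound alone or with dexamethasone 1 μM. Growth inhibition measured by alamar blue after 48 h.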

[2] = Growth inhibition of human CUTLL1 cells in presence of 1 uM dexamethasone after 48 hrs by alamar blue assay; format: functional, cell-based; details: CUTLL1, 48 h; how it was run: as §1
CUTLL1 [3] = experiment: Growth inhibition of human CUTLL1 cells with low GR expression levels after 48 hrs by alamar blue assay; format: functional, cell-based
How it was run: (§2)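 Human CUTLL1 T-ALL cells engineered to express high (overexpressed) or low (knockdown) glucocorticoid receptor levels. Exposed to compound alone or with 1 μM dexamethasone. Alamar blue growth inhibition read after 48 h.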

CUTLL1 [4] = experiment: Growth inhibition of human CUTLL1 cells with high GR expression levels after 48 hrs by alamar blue assay; format: functional, cell-based; how it was run: as §2
CUTLL1 [5] = experiment: Induction of PARP1 cleavage in human CUTLL1 cells at 1 uM after 24 hrs by western blotting method; format: functional, cell-based
[6] = target: T1, Gamma-secretase (Homo sapiens) (UniProt Q96BI3+Q9NZ42+Q8WW43+P49768+Q92542+P49810); experiment: Inhibition of gamma secretase in human CUTLL1 cells assessed as effect on NOTCH cleavage level at 100 nM in presence of 1 uM dexamethasone after 24 hrs by Western blotting; format: cell-based
How it was run: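 Dexamethasone-resistant human T-ALL CUTLL1 cells were treated for 24 h with the gamma-secretase inhibitor at 100 nM together with dexamethasone at 1 μM. Intracellular NOTCH (ICN) protein was then measured by Western blot.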

[7] = target: T1, Gamma-secretase (Homo sapiens); experiment: Inhibition of gamma secretase in human CUTLL1 cells assessed as effect on NOTCH cleavage level at 100 nM after 24 hrs by Western blotting; format: cell-based
CUTLL1 [8] = experiment: Growth inhibition of human CUTLL1 cells at 12.5 to 50 uM in presence of 1 uM dexamethasone and 1 uM […] and glucocorticoid receptor antagonist RU486 after 24 hrs by alamar blue assay

Structure (SMILES)	EC50 [1] [µM]	EC50 [2] [µM]	also measured
Nc1ncc(-c2ccccn2)c(C2CC2)n1	> 100	> 100	–
Nc1ncc(-c2cccnc2)c(C2CC2)n1	> 100	> 100	–
C[C@@H]1C[C@H]2[C@@H]3CCC4=CC(=O)C=C[C@]4(C)[C@@]3(F)[C@@H](O)C[C@]2(C)[C@@]1(O)C(=O)CO	–	–	growth inhibition (GI) (CUTLL1 [3]): inactive; growth inhibition (GI) (CUTLL1 [4]): Active; Activity (CUTLL1 [5]): inactive
C[C@H](NC(=O)Cc1cc(F)cc(F)c1)C(=O)N[C@H]1N=C(c2ccccc2)c2ccccc2N(C)C1=O	–	–	inhibition [6]: Active; inhibition [7]: Active
CC(C)c1nc(N)ncc1-c1ccncc1	> 100	> 100	–
Nc1ncc(-c2ccncc2)c(-c2ccoc2)n1	> 100	> 100	–
Nc1ncc(-c2ccccc2)c(C2CC2)n1	> 100	> 100	–
Nc1ncc(-c2ccncc2-c2ccoc2)c(C2CC2)n1	28	28	–
COc1ccc(-c2cnc(N)nc2C2CC2)cc1	> 100	> 100	–
Nc1ncc(-c2ccnc3ccccc23)c(C2CC2)n1	> 100	> 100	–
Nc1ncc(-c2ccnc(F)c2)c(C2CC2)n1	> 100	> 100	–
Nc1ncc(-c2ccncc2-c2ccccc2)c(C2CC2)n1	> 100	> 100	–
Nc1ncc(-c2ccncc2)c(C2CCC2)n1	> 100	> 100	–
Cc1ncc(-c2ccncc2)c(C2CC2)n1	> 100	> 100	–
Nc1ncc(-c2cc(Cl)nc(Cl)c2)c(C2CC2)n1	10	7.6	–
Nc1ncc(-c2ccncc2)cn1	> 100	> 100	–
Nc1ncc(-c2ccc(F)cc2)c(C2CC2)n1	> 100	> 100	–
Nc1ncc(-c2ccncc2)c(-c2ccccc2)n1	> 100	> 100	–
C=Cc1cnccc1-c1cnc(N)nc1C1CC1	30	29	–
Nc1ncc(-c2ccnc(Cl)c2)c(C2CC2)n1	> 100	> 100	–
Cc1nc(N)ncc1-c1ccncc1	> 100	> 100	–
Nc1ncc(-c2ccnc(-c3ccoc3)c2)c(C2CC2)n1	> 100	16	growth inhibition (GI) (CUTLL1 [8]): inactive
